Measurements taken from ChEMBL document CHEMBL4680165, “β-Lactams with antiproliferative and antiapoptotic activity in breast and chemoresistant colon cancer cells” (Eur J Med Chem, 2020).
Calls of active or inactive are those of the source. The calls are words filed in the database; no cut-off is given here.

Columns and labels:
MCF7 [1] = experiment: Cell cycle arrest in human MCF7 cells assessed as accumulation at G2/M phase at 1 uM measured after 24 hrs by PI staining based flow cytometry analysis (reference value: 24 %); assay type: functional
Summary of the method: (§1)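 Cells (1 × 10^5/well) were treated at 1 µM for 24, 48 and 72 h; vehicle was 0.1% v/v ethanol. Cells were trypsinised, fixed in ice-cold 70% ethanol overnight at −20 °C, then stained with PI (50 µg/mL) plus DNase-free RNase A (50 µg/mL) at 37 °C for 30 min. DNA content of 10,000 cells per group was read by flow cytometry at 488 nm.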

HT-29 [2] = experiment: Induction of apoptosis in human HT29 cells assessed as cell apoptosis at 1 uM after 72 hrs by Annexin V-FITC and propidium iodide staining based flow cytometry; assay type: functional
Summary of the method: (§2)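 HT-29 cells were treated at 1 µM for 24, 48 and 72 h against an untreated control. Cells were stained with Annexin V in binding buffer (HEPES pH 7.4, NaCl, CaCl2) for 30 min on ice in the dark, washed, resuspended in PI-containing buffer and read at once by flow cytometry. Quadrants: early apoptotic, late apoptotic, necrotic (Annexin V−/PI+).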

HT-29 [3] = experiment: Cell cycle arrest in human HT-29 cells assessed as accumulation at G2/M phase at 1 uM measured after 72 hrs by PI staining based flow cytometry analysis (reference value: 11 %); assay type: functional; summary of the method: as §1
HT-29 [4] = experiment: Induction of apoptosis in human HT29 cells assessed as cell apoptosis at 1 uM after 24 hrs by Annexin V-FITC and propidium iodide staining based flow cytometry; assay type: functional; summary of the method: as §2
MCF7 [5] = experiment: Cell cycle arrest in human MCF7 cells assessed as accumulation at G2/M phase at 1 uM by PI staining based flow cytometry analysis; assay type: functional; details: TDE = time-dependent effect; summary of the method: as §1
MCF7 [6] = experiment: Induction of apoptosis in human MCF7 cells assessed as downregulation of Bcl-2 expression level measured after 48 hrs by Western blot analysis; assay type: functional, cell-based; details: dose 0.05-0.5 µM
Summary of the method: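 MCF-7 cells (1 × 10^5 per flask) were treated at 0.05, 0.1 and 0.5 µM for 48 and 72 h; vehicle was 0.1% v/v ethanol. Lysis was in RIPA buffer with protease and phosphatase inhibitors. Equal protein (BCA) was run on 12% SDS-PAGE and blotted for Mcl-1, Bcl-2 and survivin, with GAPDH as loading control and ECL detection. Three independent experiments.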

Tubulin (Homo sapiens) [7] = target: T1, Tubulin (Homo sapiens) (UniProt P68371+Q9H4B7+P0DPH7+P68366+Q13509+Q71U36+P04350+Q3ZCM7+P07437+P68363+Q9BQE3+Q6PEY2+Q13885+Q9BVA1+Q9BUF5); experiment: Induction of microtubule depolymerization in human MCF7 cells assessed as induction of cell rounding at 100 nM for 5 hrs by immunofluorescence staining based confocal microscopic analysis
Summary of the method: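 MCF-7 cells were seeded at 1 × 10^5 cells/mL on chamber slides and treated at 0.01, 0.05 and 0.1 µM. Controls were vehicle (1% v/v ethanol), CA-4 (0.01 µM) and paclitaxel (1 µM). Cells were fixed and stained with anti-α-tubulin-FITC (DM1A) and Alexa Fluor 488, then counterstained with DAPI. Imaging was by confocal microscopy over three separate experiments.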

HT-29 [8] = experiment: Antiangiogenic activity in human HT29 cells assessed as reduction in IL-1beta secretion at 5 uM after 24 hrs by ELISA; assay type: functional, cell-based
Summary of the method: (§3)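 HT-29 cells at 5 x 10^4 per well, cultured 24 h and then exposed to 5 µM compound. Conditioned medium collected on ice and stored at -80 °C. Cytokines and angiogenic, vascular-injury and chemokine factors measured by multiplex panels with overnight supernatant incubation (Angiogenesis Panel 1 and Vascular Injury Panel 2 same day). Medium undiluted except 1:4 for Vascular Injury Panel 2. Secretion normalised to lysate protein by BCA.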

HT-29 [9] = experiment: Induction of apoptosis in human HT29 cells assessed as cell apoptosis at 1 uM after 48 hrs by Annexin V-FITC and propidium iodide staining based flow cytometry; assay type: functional; summary of the method: as §2
HT-29 [10] = experiment: Antiangiogenic activity in human HT29 cells assessed as reduction in IL-1alpha secretion at 5 uM after 24 hrs by ELISA; assay type: functional, cell-based; summary of the method: as §3
MCF7 [11] = experiment: Cell cycle arrest in human MCF7 cells assessed as accumulation at G2/M phase at 1 uM measured after 48 hrs by PI staining based flow cytometry analysis (reference value: 24 %); assay type: functional; summary of the method: as §1
MCF7 [12] = experiment: Induction of apoptosis in human MCF7 cells assessed as total apoptotic cells at 1 uM after 48 hrs by Annexin V-FITC and propidium iodide staining based flow cytometry (reference value: 10 %); assay type: functional
Summary of the method: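 MCF-7 cells were seeded at 1 × 10^5 cells/mL and treated for 48 h at 0.01, 0.1 and 1 µM; vehicle was 0.1% v/v ethanol. Annexin V staining was done on ice in the dark for 30 min in HEPES/NaCl/CaCl2 binding buffer, followed by PI. Flow cytometry scored early apoptotic (Annexin V+/PI−) and late apoptotic (Annexin V+/PI+) cells; total apoptotic is Annexin V-positive cells.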

[13] = target: T2, UDP-glucuronosyltransferases (UGTs) (Homo sapiens, UniProt O60656+O75310+O75795+P06133+P0DTE4+P0DTE5+P16662+P19224+P22309+P22310+P35503+P35504+P36537+P54855+Q6UWM9+Q9BY64+Q9HAW7+Q9HAW8+Q9HAW9); experiment: Metabolic stability in human liver microsomes assessed as UGT-mediated N-glucuronidation by measuring intrinsic clearance at 3 uM measured up to 45 mins by LC-MS/MS analysis; assay type: ADME; details: liver microsomes, read-out: CLH
Summary of the method: (§4)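 Pooled human liver microsomes (0.5 mg/mL protein final) with alamethicin (25 µg/mg) in 0.1 M phosphate pH 7.4, compound 3 µM final (0.25% DMSO), preincubated 37 °C. Reaction started with UDPGA (1 mM final). Sampled at 0, 5, 15, 30, 45 min into methanol, analysed by LC-MS/MS. Minus-UDPGA control run 45 min. Single incubations; t½ and CLint taken from the elimination rate constant.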

[14] = target: T2, UDP-glucuronosyltransferases (UGTs); experiment: Metabolic stability in human liver microsomes assessed as UGT-mediated N-glucuronidation by measuring half life at 3 uM measured up to 45 mins by LC-MS/MS analysis; assay type: ADME; details: liver microsomes; summary of the method: as §4
[15] = Selectivity index, ratio of IC50 for human MCF7 cells to IC50 for human HT-29 cells assessed as reduction in cell viability after 72 hrs by alamar blue assay; assay type: functional
HT-29 [16] = experiment: Cell cycle arrest in human HT-29 cells assessed as accumulation at G2/M phase at 1 uM measured after 48 hrs by PI staining based flow cytometry analysis (reference value: 11 %); assay type: functional; summary of the method: as §1
HT-29 [17] = experiment: Cell cycle arrest in human HT-29 cells assessed as accumulation at G2/M phase at 1 uM measured by PI staining based flow cytometry analysis; assay type: functional; details: TDE = time-dependent effect; summary of the method: as §1
Tubulin (Homo sapiens) [18] = target: T1, Tubulin (Homo sapiens); experiment: Induction of microtubule depolymerization in human MCF7 cells at 10 to 100 nM after 16 hrs by immunofluorescence staining based confocal microscopic analysis; assay type: cell-based; details: dose 10-100 nM
Summary of the method: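 MCF-7 cells seeded 1 × 10^5 cells/mL on chamber slides, exposed 16 h to vehicle [1% ethanol (v/v)] or test agent (0.01, 0.05, 0.1 µM). Fixed in 4% paraformaldehyde, permeabilised in 0.5% Triton X-100, blocked in 5% BSA, then stained with anti-α-tubulin-FITC (DM1A) 2 h rt, Alexa Fluor 488 1 h, DAPI mount. Confocal imaging; three independent experiments.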

## COc1ccc([C@H]2[C@H](O)C(=O)N2c2cc(OC)c(OC)c(OC)c2)cc1F
MCF7 [1]
  Activity: 66%
HT-29 [2]
  Activity: 2%
HT-29 [3]
  Activity: 64%
HT-29 [4]
  Activity: 21%
MCF7 [5]
  Activity: Tde
MCF7 [6]
  Activity: Dose-dependent effect
Tubulin (Homo sapiens) [7]
  Activity: Active
HT-29 [8]
  Activity: inactive
HT-29 [9]
  Activity: 25%
HT-29 [10]
  Activity: inactive
MCF7 [11]
  Activity: 75%
MCF7 [12]
  Activity: 35%
[13]
  microsomal CLint at 3 µM: 14.2 µL/min/mg
[14]
  half-life at 3 µM: 1.63 h
[15]
  Ratio IC50: 7.33
HT-29 [16]
  Activity: 57%
HT-29 [17]
  Activity: Tde
Tubulin (Homo sapiens) [18]
  Activity: Active
